From ChEMBL document CHEMBL3414517, “Synthesis and structure-activity relationship study of a new series of selective σ(1) receptor ligands for the treatment of pain: 4-aminotriazoles” (J Med Chem, 2015)
Converted amounts (≈) assume the structure as drawn. Values belong to the compound of their own block, whether it stands above or below them.

How the values were obtained:
[1] = Displacement of [3H]-DTG from sigma 2 receptor in guinea pig brain membrane after 120 mins by liquid scintillation counting; type: cell membranes, Cavia porcellus
How it was run: (§1)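 Guinea pig brain membranes (200 μg) with 10 nM [³H]-DTG in 50 mM Tris-HCl pH 8, σ1R masked by 400 nM (+)-SKF10047; 25 °C, 120 min; 10 μM haloperidol for non-specific binding. Filtered, washed 3× ice-cold 50 mM Tris-HCl pH 7.4, scintillation counted.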

[2] = molecular target: Sigma non-opioid intracellular receptor 1 (Homo sapiens, UniProt Q99720); experiment: Displacement of [3H](+)-pentazocine from human sigma 1 receptor transfected in HEK293 cells after 120 mins by liquid scintillation counting; type: cell-based
[3] = molecular target: Voltage-gated inwardly rectifying potassium channel KCNH2 (Homo sapiens, UniProt Q12809)
[4] = species on record: Cavia porcellus; experiment: Displacement of [3H]-DTG from sigma 2 receptor in guinea pig brain membrane at 1 uM after 120 mins by liquid scintillation counting; type: cell membranes; how it was run: as §1
[5] = system: Mus musculus; experiment: Antinociceptive activity against formalin-induced pain in CD1 mouse assessed as reduction in mean licking and biting time at 40 mg/kg, ip administered 30 mins before fomalin injection measured during second phase of 15 to 30 mins after formalin challenge; type: functional; conditions: route intraperitoneal
How it was run: (§2)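 Male CD1 mice, 6–8 weeks; 20 μL of 2.5% formalin (0.92% formaldehyde) injected i.pl. into right hind paw midplantar surface. Vehicle 0.5% HPMC or compound given i.p. or p.o. (10 mL/kg) 30 min before formalin; n = 7–8/group. Licking/biting time scored 15–30 min post-injection (phase II), blind; % antinociception derived relative to vehicle group.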

[6] = system: Mus musculus; experiment: Antinociceptive activity against formalin-induced pain in CD1 mouse assessed as reduction in mean licking and biting time at 80 mg/kg, po administered 30 mins before fomalin injection measured during second phase of 15 to 30 mins after formalin challenge; type: functional; how it was run: as §2
[7] = system: Mus musculus; experiment: Antinociceptive activity in CD1 mouse assessed as reduction in capsaicin-induced mechanical hypersensitivity measured as latency time to paw withdrawal response to upward pressure at 80 mg/kg, po administered 30 mins prior to capsaicin-challenge measured after 45 mins of treatment by von Frey filament test; type: functional
How it was run: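 Female CD1 mice habituated 2 h on mesh platform; vehicle 0.5% HPMC or compound p.o. (10 mL/kg) 30 min before i.pl. capsaicin (1 μg in 20 μL 1% DMSO). 15 min after capsaicin, dynamic plantar aesthesiometer filament (0.5 g) applied ≥5 mm from site, 3 trials averaged, 50 s cut-off; n = 8–26. % reduction of hypersensitivity = (LTD−LTV)/(CT−LTV)×100.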

[8] = system: Mus musculus; experiment: Antinociceptive activity in CD1 mouse sciatic nerve injury-induced neuropathic pain model assessed as reduction in mechanical hypersensitivity measured as hind paw withdrawal response at 80 mg/kg, po treated 30 mins before test by von Frey filament test; type: functional
How it was run: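 Male CD1 mice with partial sciatic nerve ligation; habituation 4 days, 2 baseline days, allodynia checked days 5 and 8 (vehicle on day 8). Compound given p.o. (10 mL/kg) on day 15, 30 min before von Frey testing; n = 7–8/group, two independent experiments. Effect referenced to day-8 vehicle threshold and pre-surgery baseline.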

[9] = Intrinsic clearance in human liver microsomes assessed as per mg of protein at 10 uM; type: ADME; conditions: read-out: CLH
[10] = Apparent permeability across human Caco2 cells at 10 uM after 2 hrs; type: ADME, cell-based; conditions: Caco-2
[11] = Lipophilicity, log P of the compound; type: physicochemical; conditions: octanol/water
How it was run: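 clogP calculated with ChemDraw Ultra 10.0.3.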

[12] = Dissociation constant, pKa of the compound; type: physicochemical
How it was run: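 pKa calculated in silico with ACDLABS 9.0.3.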

[13] = Thermodynamic solubility of the compound in phosphate buffer at pH 7.4; type: physicochemical; conditions: read-out: Therm_solubility
How it was run: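 Thermodynamic solubility measured from solid compound in phosphate buffer, pH 7.4, quantified by HPLC.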

Sequence of Voltage-gated inwardly rectifying potassium channel KCNH2 (Q12809 whole entry): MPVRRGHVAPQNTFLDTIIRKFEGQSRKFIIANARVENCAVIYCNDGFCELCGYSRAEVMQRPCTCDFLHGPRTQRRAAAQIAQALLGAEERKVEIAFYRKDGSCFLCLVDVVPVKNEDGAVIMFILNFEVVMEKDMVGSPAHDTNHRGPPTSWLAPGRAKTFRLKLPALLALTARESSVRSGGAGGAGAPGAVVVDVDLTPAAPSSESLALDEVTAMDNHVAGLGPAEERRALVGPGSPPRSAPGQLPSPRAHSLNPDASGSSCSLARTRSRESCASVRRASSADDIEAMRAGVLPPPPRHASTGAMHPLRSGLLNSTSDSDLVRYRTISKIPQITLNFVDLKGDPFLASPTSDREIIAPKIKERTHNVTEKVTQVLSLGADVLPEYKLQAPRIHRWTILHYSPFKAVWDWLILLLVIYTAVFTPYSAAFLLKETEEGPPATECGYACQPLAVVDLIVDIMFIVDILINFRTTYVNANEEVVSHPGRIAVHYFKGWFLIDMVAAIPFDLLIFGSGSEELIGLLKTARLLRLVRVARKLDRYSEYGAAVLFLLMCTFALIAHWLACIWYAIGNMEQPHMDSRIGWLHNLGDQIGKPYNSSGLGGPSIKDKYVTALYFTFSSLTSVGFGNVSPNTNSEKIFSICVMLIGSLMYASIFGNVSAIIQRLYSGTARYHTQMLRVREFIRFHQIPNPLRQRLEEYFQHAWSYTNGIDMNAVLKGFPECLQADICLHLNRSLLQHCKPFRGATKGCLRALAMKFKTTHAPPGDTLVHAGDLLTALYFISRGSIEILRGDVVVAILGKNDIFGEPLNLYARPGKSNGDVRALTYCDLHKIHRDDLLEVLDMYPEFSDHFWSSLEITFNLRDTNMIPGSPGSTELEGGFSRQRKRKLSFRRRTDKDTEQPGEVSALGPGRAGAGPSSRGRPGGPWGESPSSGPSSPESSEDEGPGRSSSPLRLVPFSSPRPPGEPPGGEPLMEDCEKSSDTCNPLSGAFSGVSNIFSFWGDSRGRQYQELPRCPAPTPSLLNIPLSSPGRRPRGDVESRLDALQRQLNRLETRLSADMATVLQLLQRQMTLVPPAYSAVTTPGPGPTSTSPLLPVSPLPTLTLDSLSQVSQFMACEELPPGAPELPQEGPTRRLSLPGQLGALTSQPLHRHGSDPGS
Sequence of Sigma non-opioid intracellular receptor 1 (Q99720 whole entry): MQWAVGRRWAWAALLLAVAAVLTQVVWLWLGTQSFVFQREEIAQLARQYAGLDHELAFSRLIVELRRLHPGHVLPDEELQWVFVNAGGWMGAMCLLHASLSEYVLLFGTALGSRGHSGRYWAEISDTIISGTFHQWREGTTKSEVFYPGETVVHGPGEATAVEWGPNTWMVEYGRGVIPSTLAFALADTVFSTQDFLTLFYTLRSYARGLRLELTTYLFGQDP

SMILES: Fc1ccc(Cn2cc(NCCN3CCCCC3)nn2)cc1F
Ki [1]: 946 nM

SMILES: c1c(NCCN2CCOCC2)nnn1C12CC3CC(CC(C3)C1)C2
IC50 [3]: > 10000 nM

SMILES: C[C@@H]1CCC[C@H](C)N1CCNc1cn(Cc2ccc(F)cc2)nn1
inhibition [4]: 72%

SMILES: Fc1ccc(Cn2cc(NCCN3CCC(F)(F)CC3)nn2)cc1F
Ki [1]: > 10000 nM
IC50 [3]: > 10000 nM

SMILES: Fc1cccc(-n2cc(NCCN3CCN(C4CCCCC4)CC3)nn2)c1
inhibition [4]: 74%

SMILES: Fc1cccc(-n2cc(NCCN3CCCCCC3)nn2)c1
inhibition [4]: 86%

SMILES: Clc1ccc(-n2cc(NCCN3CCCCC3)nn2)cc1
inhibition [4]: 65%
IC50 [3]: 3100 nM

SMILES: Fc1ccc(-n2cc(NCCN3CCCCC3)nn2)cc1F
inhibition [4]: 65%
IC50 [3]: 2200 nM

SMILES: Fc1cccc(-n2cc(NCCN3CCCCC3)nn2)c1
inhibition [4]: 59%
IC50 [3]: 5200 nM

SMILES: c1c(NCCN2CCOCC2)nnn1C1CCCCC1
Ki [2]: > 1000 nM

SMILES: Fc1ccc(-n2cc(NCCN3CCCCC3)nn2)c(F)c1
inhibition [4]: 53%

SMILES: Cc1cc(OCCN2CCOCC2)nn1-c1ccc2ccccc2c1
Ki [1]: > 1000 nM
inhibition in vivo at 40 mg/kg [5]: 50%
inhibition in vivo at 80 mg/kg [6]: 66%
inhibition in vivo at 80 mg/kg [7]: 48%
inhibition in vivo at 80 mg/kg [8]: 62%
microsomal CLint at 10 µM [9]: 3 µL/min/mg

SMILES: Clc1ccc(-n2cc(NCCN3CCCCC3)nn2)c(Cl)c1
inhibition [4]: 62%

SMILES: Fc1ccc(-n2cc(NCCN3CCC(F)(F)CC3)nn2)cc1F
inhibition [4]: 29%
IC50 [3]: > 10000 nM

SMILES: Fc1ccc(Cn2cc(NCCN3CCC(F)(F)CC3)nn2)cc1
Ki [1]: > 10000 nM

SMILES: c1ccc(Cn2cc(NCCN3CCCCC3)nn2)cc1
Ki [1]: 624 nM

SMILES: c1ccc(Cn2cc(NCCN3CCCCCC3)nn2)cc1
inhibition [4]: 75%

SMILES: CN1CCN(CCNc2cn(Cc3ccccc3)nn2)CC1
Ki [2]: 9620 nM

SMILES: Fc1ccc(-n2cc(NCCN3CCCCC3)nn2)cc1
inhibition [4]: 54%

SMILES: CCN(CC)CCNc1cn(Cc2ccccc2)nn1
Ki [2]: 701 nM

SMILES: CCN(CCN1CCOCC1)c1cn(C23CC4CC(CC(C4)C2)C3)nn1
Ki [1]: 72 nM

SMILES: Fc1cccc(Cn2cc(NCCN3CCCCC3)nn2)c1
inhibition [4]: 43%
IC50 [3]: > 10000 nM

SMILES: Fc1ccc(Cn2cc(NCCN3CCCCC3)nn2)cc1
inhibition [4]: 66%

More lines, main results first:

Ki [1]: 55 nM
SMILES: CCN(CCN1CCOCC1)c1cn(-c2ccc(Cl)c(Cl)c2)nn1

Ki [2]: 508 nM
SMILES: Clc1ccc(Cn2cc(NCCCN3CCOCC3)nn2)cc1Cl

Ki [1]: 69 nM
SMILES: Clc1ccc(Cn2cc(NCCN3CCCCC3)nn2)cc1Cl

Ki [2]: 878 nM
SMILES: Fc1ccc(Cn2cc(NCCN3CCOCC3)nn2)cc1F

Ki [2]: > 1000 nM
SMILES: c1ccc(Cn2cc(NCCN3CCOCC3)nn2)cc1

Ki [2]: 459 nM
SMILES: CC(=O)N(CCN1CCOCC1)c1cn(Cc2ccc(Cl)c(Cl)c2)nn1

Ki [1]: 562 nM
SMILES: Clc1ccc(-n2ccc(NCCN3CCOCC3)n2)cc1Cl

Ki [1]: > 10000 nM
microsomal CLint at 10 µM [9]: 2.9 µL/min/mg
Papp at 2 h, 10 µM [10]: 46.2 ×10⁻⁶ cm/s
logP [11]: 2.4
pKa [12]: 6.7
solubility thermodynamic [13]: > 4000 µg/mL
SMILES: Clc1ccc(Cn2cc(NCCN3CCOCC3)nn2)cc1Cl
inhibition in vivo at 40 mg/kg [5]: 94%
inhibition in vivo at 80 mg/kg [6]: 67%
inhibition in vivo at 80 mg/kg [7]: 94%
inhibition in vivo at 80 mg/kg [8]: 140%

Ki [1]: 323 nM
SMILES: Clc1ccc(-n2cc(NCCN3CCCCC3)nn2)cc1Cl
IC50 [3]: 1700 nM

inhibition [4]: 47%
SMILES: Fc1cccc(-n2cc(NCCN3CCCOCC3)nn2)c1

inhibition [4]: 87%
SMILES: Clc1ccc(Cn2cc(NCCN3CCCCCC3)nn2)cc1Cl

Ki [2]: 451 nM
SMILES: CCCN(CCN1CCOCC1)c1cn(-c2ccc(Cl)c(Cl)c2)nn1

Ki [2]: > 1000 nM
SMILES: Fc1ccc(-n2cc(NCCN3CCOCC3)nn2)cc1F

Ki [2]: > 1000 nM
SMILES: CS(=O)(=O)N(CCN1CCOCC1)c1cn(-c2ccc(Cl)c(Cl)c2)nn1

Ki [2]: 388 nM
SMILES: CC(=O)N(CCN1CCOCC1)c1cn(-c2ccc(Cl)c(Cl)c2)nn1

Ki [1]: > 10000 nM
microsomal CLint at 10 µM [9]: 0.8 µL/min/mg
Papp at 2 h, 10 µM [10]: 51 ×10⁻⁶ cm/s
logP [11]: 2.9
pKa [12]: 6.6
solubility thermodynamic [13]: 170 µg/mL (≈ 497 µM)
SMILES: Clc1ccc(-n2cc(NCCN3CCOCC3)nn2)cc1Cl
inhibition in vivo at 40 mg/kg [5]: 95%
inhibition in vivo at 80 mg/kg [6]: 62%
inhibition in vivo at 80 mg/kg [7]: 68%
inhibition in vivo at 80 mg/kg [8]: 56%
IC50 [3]: > 10000 nM

Ki [2]: 818 nM
SMILES: CC(=O)N1CCN(CCNc2cn(Cc3ccc(Cl)c(Cl)c3)nn2)CC1

inhibition [4]: 66%
SMILES: Clc1ccc(Cn2cc(NCCN3CCCOCC3)nn2)cc1Cl

Ki [2]: 10 nM
Ki [1]: 91 nM
SMILES: Clc1ccc(-n2ccc(NCCN3CCCCC3)n2)cc1Cl

Ki [2]: 781 nM
SMILES: Fc1cccc(-n2cc(NCCN3CCOCC3)nn2)c1

Ki [2]: 662 nM
SMILES: Fc1ccc(Cn2cc(NCCN3CCOCC3)nn2)cc1
